ASAP1 inh – blocks human ASAP1-stimulated Arf1 GTP hydrolysis; AID 624377; Q9ULH1; actives 0.19% (n = 360,000); GDP FP detection; inhibition, % at 16.5 µM; in the data active = inhibition above about 25%;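 also: 0% = vehicle with enzyme and substrate and 100% = no enzyme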
ARFGAP1 inh – inhibitors of rat ARFGAP1. Arfgap1-stimulated ARF1 GTP hydrolysis, GDP FP detection. inhibition, % at 16.5 µM. actives 0.26% (n = 360,000);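 active = inhibition above a per-plate limit, mean inhibition of low control wells plus 3 SD, cut at about 25% in these data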;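 also: 0% = DMSO wells with enzyme and 100% = wells lacking Arfgap1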
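Assay system: purified rat His6-Arfgap1 residues 1-136 (GAP domain); Reagent: human Δ17 ARF1 bound to GTP; Dosing: 16.5 µM single point, 1.26% DMSO; Times: GTP hydrolysis reaction 2 h at 25 °C; Signal: FP, GDP Alexa 633 tracer displaced from anti-GDP antibody, 620/688 nm; Measure: % inhibition from polarization.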
HGIII-sPLA2 inh – Blocks human group III sPLA2 activity; QFRET BODIPY PC-A2 liposome hydrolysis, fluorescence; inhibition, % at 12.2 µM; AID 743126; actives 0.56% (n = 370,000); Q9NZ20;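 active = inhibition above mean plus 3 SD of compounds lying within the high and low control bounds, cut at about 19% in these data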;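 also: 0% = median of test compound wells and 100% = no enzyme DMSO wells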
Target sequence (Q9NZ20 whole entry, looked up): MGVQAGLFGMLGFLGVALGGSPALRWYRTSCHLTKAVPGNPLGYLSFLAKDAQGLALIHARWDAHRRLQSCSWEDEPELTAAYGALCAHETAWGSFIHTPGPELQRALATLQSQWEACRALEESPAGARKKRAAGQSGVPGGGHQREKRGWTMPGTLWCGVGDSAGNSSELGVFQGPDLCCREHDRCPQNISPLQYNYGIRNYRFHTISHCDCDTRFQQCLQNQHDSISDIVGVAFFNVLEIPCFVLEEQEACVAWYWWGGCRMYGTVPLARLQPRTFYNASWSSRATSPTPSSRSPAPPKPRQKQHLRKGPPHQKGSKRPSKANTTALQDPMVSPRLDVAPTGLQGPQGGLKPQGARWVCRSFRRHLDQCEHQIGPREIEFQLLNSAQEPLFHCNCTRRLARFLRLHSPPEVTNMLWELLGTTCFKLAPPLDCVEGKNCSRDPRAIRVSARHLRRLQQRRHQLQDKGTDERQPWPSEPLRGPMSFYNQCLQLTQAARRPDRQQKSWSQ
PLCb3 inh – inhibitors of human phospholipase C beta3; Q01970; Purified PLC-beta3, fluorogenic substrate, fluorescence; inhibition, % at 12.2 µM; actives 0.18% (n = 370,000);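 also: 0% = median of compound wells on plate and 100% = full blocker control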
PLCg1 inh – inhibitors of human phospholipase C gamma1. P19174. purified PLC-gamma1, fluorogenic substrate, fluorescence. inhibition, % at 12.2 µM. actives 0.84% (n = 370,000); in the data active = inhibition above about 9.5%
PLCg1 ctr – counter-screen for PLC-beta3 inhibitors: inhibitors of human PLC-gamma1 | shares compounds with PLCg1 inh | purified PLC-gamma1, fluorogenic substrate, fluorescence | inhibition, % at 12.3 µM | actives 3.1% (n = 3,300); in the data active = inhibition above about 9.5%
PLCbeta3 conf – confirmation of human PLC-beta3 inhibitors. AID 743261. shares compounds with PLCg1 inh. actives 1% (n = 3,300). purified PLC-beta3, fluorogenic substrate fluorescence. inhibition, % at 12.3 µM
* marks the source's active call; other numbers are inactive results; . = no result given. An excerpt weighted towards active compounds, which were near 1.9% of everything screened. Rule as the data show it, unless noted: active = inhibition above about 11%; inactive = the rest.

SMILES	ASAP1 inh	ARFGAP1 inh	HGIII-sPLA2 inh	PLCb3 inh	PLCg1 inh	PLCg1 ctr	PLCbeta3 conf
COc1cccc(CC(=O)N2CCN(S(=O)(=O)c3ccc(Br)cc3)CC2)c1	-13.0	-10.7	-6.2	5.2	12.1*	-7.6	-5.4
Cc1nn(-c2ccccc2)c(N)c1N=Nc1cccnc1	7.1	7.9	14.7	10.9*	5.7	5.3	6.8
O=C1COc2ccc(-c3csc(=Nc4ccc(OC(F)F)cc4)n3CC3CCCO3)cc2N1 (stereo not given)	-1.7	-13.6	4.8	6.0	7.8	.	.
CCCCC(=O)NC(c1ccc(Cl)cc1)c1ccc2cccnc2c1O (stereo not given)	2.8	4.3	15.5	-24.6	-13.5	.	.
O=C(N/N=C/c1ccc(OC(=O)c2cccs2)cc1)c1ccc(F)cc1	19.9	24.0	4.3	11.3*	10.2*	-1.4	4.5
O=[N+]([O-])c1ccc(N2CCCCC2)cc1N1CCOCC1	-5.5	-12.1	-7.3	2.5	0.7	.	.
COC(=O)c1ccccc1NC(=O)CN1CCC(n2nnc3cc(C(F)(F)F)ccc32)CC1	5.4	8.5	2.3	0.5	-0.2	.	.
CC1CCc2c(nc3sc4c(c3c2N)CCCC4)C1 (stereo not given)	5.5	1.9	-1.0	-6.0	-4.4	.	.
CCCCCNC(=O)[C@@H]1CSC2c3ccccc3C(=O)N21 (stereo not given in full)	1.9	-4.5	-6.5	8.2	13.3*	-1.2	0.2
Cc1ccc(-n2nnnc2CNC(=O)C2CC(=O)N(c3ccccc3)C2)cc1C (stereo not given)	-2.1	-4.1	-5.9	-2.7	13.4*	1.6	1.7
C=CCN1C(=O)[C@@H](CC(=O)NCc2cccs2)[C@]2(C(=O)OC)CCCCC=C12	.	.	9.4	-3.9	0.6	.	.
COC(=O)c1ccccc1NC(=O)c1ccc(Cn2cc(Cl)cn2)o1	-3.5	-4.0	-1.4	-2.7	-1.5	.	.
CC(=O)Nc1c(C)nn(-c2ccc(C)c(C)c2)c1C	-5.3	-0.5	6.0	2.1	9.6*	-4.5	-2.3
C=C(C)COc1ccc(-c2n[nH]c(C)c2Oc2ccccc2OC)c(O)c1	22.9	16.6	-27.6	1.2	0.9	.	.
C=CCN(CC#Cc1ccc(C(F)(F)F)cc1)Cc1ccc(OC)cc1OC	.	.	11.8	-4.2	4.3	.	.
O=C(NC1CCCCN(Cc2ccc(Cl)cc2)C1=O)C(c1ccccc1)c1ccccc1 (stereo not given)	.	.	-8.1	-0.4	1.6	.	.
CCOc1ccc(NC(=O)C2CCCN2S(=O)(=O)c2ccc(OCC)cc2)cc1 (stereo not given)	-11.4	10.1	-4.0	-5.5	12.3*	-1.3	3.5
CC(C)C(c1nnnn1Cc1ccco1)N1CCN(c2cccc(Cl)c2)CC1 (stereo not given)	3.3	-1.1	-2.6	1.8	12.4*	-4.6	-5.8
O=C(c1ccco1)N1CCN(C(=O)C2CC(c3ccccc3F)=NO2)CC1 (stereo not given)	9.0	4.4	9.3	-2.1	13.8*	-4.0	-2.1
CC(=O)Nc1ccc(-c2csc(N/N=C(/C)c3ccccc3)n2)cc1	0.6	4.9	6.0	-19.8	-13.1	.	.
CC1(C(=O)NS(=O)(=O)C2CC2)CCCN(C(=O)c2cccs2)C1 (stereo not given)	-0.1	1.4	-2.4	-0.7	1.8	.	.
COc1ccc(N2C(=O)C(Cl)=C(Nc3ccccc3OC)C2=O)cc1	2.0	0.1	-2.8	13.3*	9.5*	-1.9	-1.6
COc1ccc(N(C(=O)COc2ccccc2)C2C=CS(=O)(=O)C2)c(OC)c1 (stereo not given)	1.8	2.1	2.6	5.1	13.8*	-5.1	-1.7
O=C(N/N=C/c1ccc(OC(=O)c2ccccc2)cc1)c1cccc(O)c1	14.7	11.4	-38.1	17.9*	13.1*	10.6*	15.3*
COC(=O)C1=C(C)N(Cc2ccccc2)C(=NCc2cccc(C(F)(F)F)c2)N[C@H]1c1cccc(F)c1	12.9	-4.1	2.6	3.4	12.8*	-7.2	-8.9
